Results on four compounds are retold here after ChEMBL document CHEMBL5390282, “Discovery of tert-Butyl Ester Based 6-Diazo-5-oxo-l-norleucine Prodrugs for Enhanced Metabolic Stability and Tumor Delivery” (J Med Chem, 2023).

For orientation: Cmax means the highest concentration seen after dosing. The Tmax is the time from dosing to the highest level. By AUC is commonly meant the area under the concentration-time curve, a measure of exposure.

Molecules are shown by their SMILES. Where only a bound is given, the exact number is not on record here.

Series [1] in a line: Prodrug conversion in C57BL/6 mouse model with CES-/- bearing mouse EL4 cells assessed as concentration of DON release in tumor administered subcutaneously at 1 mg/kg DON equivalent measured after 30 mins. In kind it is ADME, organism-based. To be noted: in vivo, sc, 0.5 h, read-out: Drug metabolism. The procedure, abridged:
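Male and female CES1–/– C57BL/6 mice, 6–8 weeks old, each carrying a flank EL4 tumour (1 × 10^6 cells SC in PBS, grown to about 400 mm3). Prodrug dissolved just before use in ethanol:Tween 80:saline (5:10:85) and given once SC at 1 mg/kg DON equivalent, n = 3. At 30 min, plasma and tumour collected. DON measured by LC-MS/MS after dabsyl chloride derivatization, glutamate-d5 internal standard, calibration 0.03–100 nmol/mL.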

Series [2] in a line: Chemical stability of compound at pH 7.4 at 10 uM incubated for 24 hrs by HRMS analysis. The series is classed as physicochemical. To be noted: buffer, pH 7.4, 24 h. The procedure, abridged: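 Prodrug spiked at 10 μM into pH 7.4 buffer and held at 37 °C for 24 h. Loss of prodrug followed by HRMS.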
A short description of series [3]: Stability in human plasma suspended with human P493B cells assessed as tumor cell to plasma partitioning at 20 uM incubated for 1 hr. In kind it is ADME. Put shortly: (§1)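 P493B cells resuspended in human plasma at 10 million cells/mL and preincubated 5 min at 37 °C. Prodrug spiked at 20 μM final and incubated 1 h at 37 °C, in triplicate. Cells pelleted at 1000g. Plasma and pellet each analysed by LC-MS for intact prodrug and DON, with calibration made in each matrix. Partitioning expressed as cell/plasma ratio.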

Series [4] can be described thus: Stability in human P493B cells suspended in human plasma assessed as tumor cell to plasma partitioning ratio at 20 uM incubated for 1 hr. The series is classed as ADME, cell-based. Put shortly:
as §1

Series [5] can be described thus: Stability in human P493B cells suspended in human plasma assessed as DON metabolite release at 20 uM incubated for 1 hr. The series is classed as ADME, cell-based. Put shortly:
as §1

The next series concerns P493B. Nature of the series: Antiproliferative activity against human P493B cells assessed as reduction in cell viability incubated for 72 hrs by Cell Titer 96 Aqueous assay. In kind it is functional, cell-based. The procedure, abridged:
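P493B lymphoma cells seeded at 20 000 cells/well. Test agent added as half-log serial dilutions in 0.2% DMSO final, then 72 h growth. CellTiter 96 AQueous reagent added for 2 h and absorbance read at 490 nm. Viability scaled between untreated cells (100%) and cell-free medium (0%). EC50 obtained by nonlinear regression of log-transformed data.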

A short description of series [6]: Prodrug conversion in human P493B cells suspended in human plasma assessed as DON metabolite concentration at 20 uM incubated for 1 hr. The series is classed as ADME, cell-based. Put shortly:
as §1

A short description of series [7]: Prodrug conversion in tumor of C57BL/6 mouse model with CES-/- bearing mouse EL4 cells assessed as Cmax of DON metabolite at 2.9 mg/kg, sc measured upto 6 hrs by LC-MS analysis. In kind it is ADME, organism-based, Neoplasm. Details: dose 2.9 mg/kg, time < 6 hrs, route sc. To be noted: in vivo. Put shortly: (§2)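 CES1–/– C57BL/6 mice with flank EL4 tumours (about 400 mm3) dosed SC at 2.9 mg/kg (1 mg/kg DON equivalent) in ethanol:Tween 80:saline (5:10:85). Plasma, tumour and jejunum sampled 0–6 h after dosing. DON quantified by LC-MS/MS after dabsyl chloride derivatization, glutamate-d5 internal standard. Cmax, Tmax and AUC derived by noncompartmental analysis.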

The nature of series [8]: Prodrug conversion in tumor of C57BL/6 mouse model with CES-/- bearing mouse EL4 cells assessed as Tmax of DON metabolite at 2.9 mg/kg, sc measured upto 6 hrs by LC-MS analysis. The series is classed as ADME, organism-based, Neoplasm. Conditions: in vivo. Put shortly:
as §2

Series [9] in a line: Prodrug conversion in tumor of C57BL/6 mouse model with CES-/- bearing mouse EL4 cells assessed as AUC of DON metabolite at 2.9 mg/kg, sc measured upto 6 hrs by LC-MS analysis. Details: time < 6 hrs, dose 2.9 mg/kg, route sc. In kind it is ADME, organism-based, Neoplasm. To be noted: in vivo. The procedure, abridged:
as §2

Series [10] is described as follows: Prodrug conversion in tumor of C57BL/6 mouse model with CES-/- bearing mouse EL4 cells assessed as half life of DON metabolite at 2.9 mg/kg, sc measured upto 6 hrs by LC-MS analysis. In kind it is ADME, organism-based, Neoplasm. Conditions: in vivo. The procedure, abridged:
as §2

Series [11] is described as follows: Prodrug conversion in plasma of C57BL/6 mouse model with CES-/- bearing mouse EL4 cells assessed as Cmax of DON metabolite at 2.9 mg/kg, sc measured upto 6 hrs by LC-MS analysis. Details: time < 6 hrs, dose 2.9 mg/kg, route sc. In kind it is ADME, organism-based. Conditions: in vivo. The procedure, abridged:
as §2

Series [12] can be described thus: Prodrug conversion in plasma of C57BL/6 mouse model with CES-/- bearing mouse EL4 cells assessed as Tmax of DON metabolite at 2.9 mg/kg, sc measured upto 6 hrs by LC-MS analysis. The series is classed as ADME, organism-based. To be noted: in vivo. The procedure, abridged: as §2
Series [13] is described as follows: Prodrug conversion in plasma of C57BL/6 mouse model with CES-/- bearing mouse EL4 cells assessed as AUC of DON metabolite at 2.9 mg/kg, sc measured upto 6 hrs by LC-MS analysis. In kind it is ADME, organism-based. Details: time < 6 hrs, dose 2.9 mg/kg, route sc. To be noted: in vivo. Put shortly: as §2
A short description of series [14]: Prodrug conversion in plasma of C57BL/6 mouse model with CES-/- bearing mouse EL4 cells assessed as half life of DON metabolite at 2.9 mg/kg, sc measured upto 6 hrs by LC-MS analysis. Conditions: in vivo. In kind it is ADME, organism-based. Put shortly: as §2
Series [15] can be described thus: Prodrug conversion in C57BL/6 mouse model with CES-/- bearing mouse EL4 cells assessed as ratio of DON metabolite AUC in tumor to plasma at 2.9 mg/kg, sc measured upto 6 hrs by LC-MS analysis. In kind it is ADME, organism-based. To be noted: tumour. Put shortly:
as §2

Series [16] can be described thus: Prodrug conversion in jejunum of C57BL/6 mouse model with CES-/- bearing mouse EL4 cells assessed as Cmax of DON metabolite at 2.9 mg/kg, sc measured upto 6 hrs by LC-MS analysis. Details: dose 2.9 mg/kg, time < 6 hrs, route sc. To be noted: in vivo. The series is classed as ADME, organism-based. Put shortly:
as §2

The nature of series [17]: Prodrug conversion in jejunum of C57BL/6 mouse model with CES-/- bearing mouse EL4 cells assessed as Tmax of DON metabolite at 2.9 mg/kg, sc measured upto 6 hrs by LC-MS analysis. The series is classed as ADME, organism-based. To be noted: in vivo. Put shortly: as §2
The nature of series [18]: Prodrug conversion in jejunum of C57BL/6 mouse model with CES-/- bearing mouse EL4 cells assessed as AUC of DON metabolite at 2.9 mg/kg, sc measured upto 6 hrs by LC-MS analysis. The series is classed as ADME, organism-based. Details: dose 2.9 mg/kg, time < 6 hrs, route sc. To be noted: in vivo. Put shortly: as §2
Series [19] is described as follows: Prodrug conversion in jejunum of C57BL/6 mouse model with CES-/- bearing mouse EL4 cells assessed as half life of DON metabolite at 2.9 mg/kg, sc measured upto 6 hrs by LC-MS analysis. The series is classed as ADME, organism-based. To be noted: in vivo. Put shortly:
as §2

A short description of series [20]: Prodrug conversion in C57BL/6 mouse model with CES-/- bearing mouse EL4 cells assessed as ratio of DON metabolite AUC in tumor to jejunum at 2.9 mg/kg, sc measured upto 6 hrs by LC-MS analysis. To be noted: in vivo. The series is classed as ADME, organism-based. The procedure, abridged:
as §2

Series [21] can be described thus: Prodrug conversion in tumor of C57BL/6 mouse model with CES-/- bearing mouse EL4 cells assessed as AUC (0 to t) of DON metabolite at 2.9 mg/kg, sc measured upto 6 hrs by LC-MS analysis. In kind it is ADME, organism-based, Neoplasm. Conditions: in vivo. The procedure, abridged: as §2
Series [22] in a line: Prodrug conversion in plasma of C57BL/6 mouse model with CES-/- bearing mouse EL4 cells assessed as AUC (0 to t) of DON metabolite at 2.9 mg/kg, sc measured upto 6 hrs by LC-MS analysis. Conditions: in vivo. In kind it is ADME, organism-based. The procedure, abridged: as §2
Series [23] is described as follows: Prodrug conversion in jejunum of C57BL/6 mouse model with CES-/- bearing mouse EL4 cells assessed as AUC (0 to t) of DON metabolite at 2.9 mg/kg, sc measured upto 6 hrs by LC-MS analysis. In kind it is ADME, organism-based. Conditions: in vivo. The procedure, abridged:
as §2

Series [24] in a line: Prodrug conversion of C57BL/6 mouse model with CES-/- bearing mouse EL4 cells assessed as ratio of DON metabolite AUC (0 to t) in tumor to plasma at 2.9 mg/kg, sc measured upto 6 hrs by LC-MS analysis. The series is classed as ADME, organism-based. Conditions: tumour. Put shortly:
as §2

A short description of series [25]: Prodrug conversion of C57BL/6 mouse model with CES-/- bearing mouse EL4 cells assessed as ratio of DON metabolite AUC (0 to t) in tumor to jejunum at 2.9 mg/kg, sc measured upto 6 hrs by LC-MS analysis. The series is classed as ADME, organism-based. To be noted: in vivo. Put shortly: as §2
A short description of series [26]: Drug concentration in jejunum of C57BL/6 mouse model with CES-/- bearing mouse EL4 cells at 2.9 mg/kg, sc measured upto 6 hrs by LC-MS analysis. In kind it is ADME, organism-based. Put shortly: as §2

For `CN(C)CC(=O)N[C@@H](Cc1ccc(C(F)(F)F)cc1)C(=O)N[C@@H](CCC(=O)C=[N+]=[N-])C(=O)OC(C)(C)C`, in series [1], the concentration worked out at 4.16 µM.

Regarding `CN(C)CC(=O)N[C@@H](CCc1ccccc1)C(=O)N[C@@H](CCC(=O)C=[N+]=[N-])C(=O)OC(C)(C)C`, in series [1], the concentration is 4.52 µM.

As to `CC(=O)N[C@@H](Cc1c[nH]c2ccccc12)C(=O)N[C@@H](CCC(=O)C=[N+]=[N-])C(=O)OC(C)C` [SIRPIGLENASTAT], the concentration in series [1] turned out to be 1.21 µM. For the same compound, the Stability entry in [2] is recorded as “Stable”; in series [3], “Stable”; in [5] it was “Unstable”. For the same compound, the Ratio in series [4] came to 180. In addition, the Activity result in the series on P493B was “Dose-Dependent Effect”. Also, the Drug metabolism in series [6] is 9.1 µM.

With `CN(C)CC(=O)N[C@@H](Cc1ccccc1)C(=O)N[C@@H](CCC(=O)C=[N+]=[N-])C(=O)OC(C)(C)C`, in [1], the concentration amounted to 5.49 µM. In addition, the results for the highest concentration (Cmax) in [7], in series [11] and in [16] were 5.49 µM, 1.86 µM and 1.54 µM, respectively. In addition, the Tmax is 30 min in series [8], 30 min in series [12] and 60 min in [17]. The AUC in [9] stood at 14.4 µM·h; in [13] it was 3.97 µM·h; in [18] it was 3.67 µM·h. Further, the t1/2 in series [10] is 83.4 min; in series [14], 87 min; in series [19], 59.4 min. For the same compound, the “Ratio AUC” value in [15] came to 3.63; in [20], 3.92; in series [24], 3.6; in series [25], 4.4. Besides, the AUCt in series [21] amounted to 13.7 nmol·h/g; in series [22], 3.8 nmol·h/g; in series [23], 3.13 nmol·h/g. The concentration at 6 h in [26] is less than 0.01 µM. For the same compound, the Stability entry in series [2] was “Stable”; in [3] it was “Stable”; in [5], “Unstable”. The Ratio in [4] was found to be 140. In addition, the Activity entry in the series on P493B is “Dose-Dependent Effect”. Moreover, the Drug metabolism in series [6] worked out at 46.7 µM.
